{"source": "ChEMBL document CHEMBL4425169", "about": "(ACS Med Chem Lett, 2016)", "key": {"[1]": {"biological_target": "Voltage-gated inwardly rectifying potassium channel KCNH2 (Homo sapiens, UniProt Q12809)", "sequence (Q12809 whole entry)": "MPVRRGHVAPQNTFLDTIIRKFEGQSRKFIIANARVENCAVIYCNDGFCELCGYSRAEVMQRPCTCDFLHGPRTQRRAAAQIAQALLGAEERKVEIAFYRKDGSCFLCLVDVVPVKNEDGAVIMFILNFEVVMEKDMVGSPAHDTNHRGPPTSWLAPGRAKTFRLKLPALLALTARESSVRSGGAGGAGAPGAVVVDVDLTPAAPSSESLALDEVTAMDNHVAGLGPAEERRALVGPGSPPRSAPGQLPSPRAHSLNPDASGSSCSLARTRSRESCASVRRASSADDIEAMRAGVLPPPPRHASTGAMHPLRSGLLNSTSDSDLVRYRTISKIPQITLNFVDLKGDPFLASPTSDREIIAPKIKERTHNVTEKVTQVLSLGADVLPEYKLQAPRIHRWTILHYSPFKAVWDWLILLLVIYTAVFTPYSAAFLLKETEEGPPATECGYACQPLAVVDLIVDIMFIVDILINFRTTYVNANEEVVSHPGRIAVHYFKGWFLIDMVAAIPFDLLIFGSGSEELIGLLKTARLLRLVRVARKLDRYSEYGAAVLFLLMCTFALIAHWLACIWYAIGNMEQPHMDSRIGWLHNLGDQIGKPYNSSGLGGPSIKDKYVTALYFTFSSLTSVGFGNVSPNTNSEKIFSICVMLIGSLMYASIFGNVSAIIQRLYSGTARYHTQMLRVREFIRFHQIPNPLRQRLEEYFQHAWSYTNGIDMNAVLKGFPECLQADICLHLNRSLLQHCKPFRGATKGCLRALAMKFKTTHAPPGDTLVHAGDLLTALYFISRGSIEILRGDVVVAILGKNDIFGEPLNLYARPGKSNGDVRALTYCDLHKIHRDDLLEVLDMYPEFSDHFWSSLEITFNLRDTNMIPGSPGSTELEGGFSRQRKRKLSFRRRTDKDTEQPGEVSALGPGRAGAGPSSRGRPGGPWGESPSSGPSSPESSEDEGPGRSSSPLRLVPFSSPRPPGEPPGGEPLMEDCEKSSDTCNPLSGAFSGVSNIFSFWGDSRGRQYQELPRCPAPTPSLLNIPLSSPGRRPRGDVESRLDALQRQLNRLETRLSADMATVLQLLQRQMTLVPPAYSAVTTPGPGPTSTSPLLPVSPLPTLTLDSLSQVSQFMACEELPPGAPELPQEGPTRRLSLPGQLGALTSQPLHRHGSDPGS", "assay": "Displacement of [35S]MK-499 from human ERG"}, "Rattus norvegicus [2]": {"tested_on": "Rattus norvegicus", "assay": "Natriuretic activity in Sprague-Dawley rat at 10 mg/kg via oral gavage administered 30 mins prior to void induction by loading saline measured upto 4 hrs relative to vehicle treated control", "assay_type": "functional", "outline": "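Acute 4 h study in Sprague-Dawley rats after oral dosing, n = 5 per group. Urine volume and sodium and potassium excretion were expressed as fold increase over vehicle-treated animals. Significance was tested versus vehicle (p < 0.05 or p < 0.01).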"}, "Rattus norvegicus [3]": {"tested_on": "Rattus norvegicus", "assay": "Diuretic activity in Sprague-Dawley rat at 1 mg/kg via oral gavage administered 30 mins prior to void induction by loading saline measured upto 4 hrs relative to vehicle treated control", "assay_type": "functional", "outline": "(§1)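 Acute rat diuresis model in male-unspecified Sprague-Dawley rats, single oral dose, urine collected over 4 h. Urine volume, sodium excretion and potassium excretion expressed as fold increase over vehicle-treated controls; n = 5 per group; significance tested against vehicle.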"}, "Rattus norvegicus [4]": {"tested_on": "Rattus norvegicus", "assay": "Natriuretic activity in Sprague-Dawley rat at 1 mg/kg via oral gavage administered 30 mins prior to void induction by loading saline measured upto 4 hrs relative to vehicle treated control", "assay_type": "functional", "outline": "as §1"}, "Rattus norvegicus [5]": {"tested_on": "Rattus norvegicus", "assay": "Kaliuretic activity in Sprague-Dawley rat at 10 mg/kg via oral gavage administered 30 mins prior to void induction by loading saline measured upto 4 hrs relative to vehicle treated control", "assay_type": "functional", "outline": "as §1"}, "Rattus norvegicus [6]": {"tested_on": "Rattus norvegicus", "assay": "Kaliuretic activity in Sprague-Dawley rat at 0.3 mg/kg via oral gavage administered 30 mins prior to void induction by loading saline measured upto 4 hrs relative to vehicle treated control", "assay_type": "functional", "outline": "as §1"}, "Rattus norvegicus [7]": {"tested_on": "Rattus norvegicus", "assay": "Kaliuretic activity in Sprague-Dawley rat at 1 mg/kg via oral gavage administered 30 mins prior to void induction by loading saline measured upto 4 hrs relative to vehicle treated control", "assay_type": "functional", "outline": "as §1"}, "[8]": {"assay": "Volume of distribution at steady state in rat at 1 mg/kg, iv or 2 mg/kg, po", "assay_type": "ADME, organism-based", "details": "in vivo, read-out: Vdss", "outline": "(§2)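 Rats dosed once at 1 mg/kg IV and, separately, 2 mg/kg PO, with n = 3. Derived parameters were plasma clearance, Vdss, dose-normalized oral AUC (μM·h·kg/mg), half-life, and oral bioavailability (F%).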"}, "[9]": {"assay": "Clearance in dog at 1 mg/kg, iv or 2 mg/kg, po", "assay_type": "ADME, organism-based, Canis lupus familiaris", "details": "in vivo"}, "[10]": {"assay": "Volume of distribution at steady state in dog at 1 mg/kg, iv or 2 mg/kg, po", "assay_type": "ADME, organism-based, Canis lupus familiaris", "details": "in vivo, read-out: Vdss"}, "[11]": {"assay": "Dose normalized AUC in rhesus monkey at 2 mg/kg, po", "assay_type": "ADME, organism-based, Macaca mulatta", "details": "in vivo"}, "[12]": {"assay": "Half life in rhesus monkey at 1 mg/kg, iv or 2 mg/kg, po", "assay_type": "ADME, organism-based, Macaca mulatta", "details": "in vivo"}, "[13]": {"assay": "Oral bioavailability in rhesus monkey at 2 mg/kg", "assay_type": "ADME, organism-based, Macaca mulatta", "details": "in vivo"}, "[14]": {"assay": "Drug metabolism in dog hepatocytes assessed as oxidation at 1 uM measured at 120 mins", "assay_type": "ADME, cell-based, Canis lupus familiaris, Hepatocyte", "details": "read-out: Drug metabolism"}, "[15]": {"assay": "Drug metabolism in monkey hepatocytes assessed as lactone hydrolysis at 1 uM measured at 120 mins", "assay_type": "ADME, cell-based, Macaca mulatta, Hepatocyte", "details": "rhesus monkey, read-out: Drug metabolism"}, "[16]": {"assay": "Drug metabolism in human hepatocytes assessed as lactone hydrolysis at 1 uM measured at 120 mins", "assay_type": "ADME, cell-based, Hepatocyte", "details": "read-out: Drug metabolism"}, "[17]": {"assay": "Drug metabolism in rat hepatocytes assessed as glucuronidation at 1 uM measured at 120 mins", "assay_type": "ADME, cell-based, Hepatocyte", "details": "read-out: Drug metabolism"}, "[18]": {"assay": "Drug metabolism in dog hepatocytes assessed as glucuronidation at 1 uM measured at 120 mins", "assay_type": "ADME, cell-based, Canis lupus familiaris, Hepatocyte", "details": "read-out: Drug metabolism"}, "[19]": {"assay": "Half life in human", "assay_type": "ADME"}, "[20]": {"biological_target": "T1, Inward rectifier potassium channel 2 (Homo sapiens, UniProt P63252)", "T1 sequence (P63252 whole entry)": "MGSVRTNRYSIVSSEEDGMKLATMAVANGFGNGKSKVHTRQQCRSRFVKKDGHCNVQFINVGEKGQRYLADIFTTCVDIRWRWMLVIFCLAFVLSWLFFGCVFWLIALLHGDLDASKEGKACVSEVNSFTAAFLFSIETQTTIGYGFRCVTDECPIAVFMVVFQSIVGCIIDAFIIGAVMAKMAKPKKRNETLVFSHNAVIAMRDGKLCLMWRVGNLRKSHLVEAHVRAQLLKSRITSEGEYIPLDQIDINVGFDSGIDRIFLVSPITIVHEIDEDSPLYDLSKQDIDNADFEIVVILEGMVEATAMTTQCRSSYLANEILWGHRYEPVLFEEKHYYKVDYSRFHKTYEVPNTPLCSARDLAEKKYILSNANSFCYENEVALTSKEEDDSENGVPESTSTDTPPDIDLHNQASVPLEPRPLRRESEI", "assay": "Inhibition of Kir2.1 (unknown origin) upto 30 uM"}, "[21]": {"biological_target": "T2, Inward rectifier potassium channel 4 (Homo sapiens) (UniProt P48050)", "T2 sequence (whole entry)": "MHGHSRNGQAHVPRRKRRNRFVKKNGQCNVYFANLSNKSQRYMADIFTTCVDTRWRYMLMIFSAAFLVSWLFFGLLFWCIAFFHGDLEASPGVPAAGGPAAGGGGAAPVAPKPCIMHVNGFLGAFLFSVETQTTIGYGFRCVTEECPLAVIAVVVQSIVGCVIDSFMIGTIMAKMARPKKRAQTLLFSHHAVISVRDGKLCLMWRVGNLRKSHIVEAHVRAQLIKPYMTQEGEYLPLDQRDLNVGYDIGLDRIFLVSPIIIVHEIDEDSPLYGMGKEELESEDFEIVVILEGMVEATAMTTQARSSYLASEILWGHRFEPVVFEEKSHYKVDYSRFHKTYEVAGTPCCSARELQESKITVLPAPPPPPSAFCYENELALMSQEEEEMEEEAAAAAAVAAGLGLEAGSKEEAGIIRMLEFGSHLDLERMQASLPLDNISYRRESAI", "assay": "Inhibition of Kir2.3 (unknown origin) upto 30 uM"}, "[22]": {"biological_target": "Voltage-dependent L-type calcium channel subunit alpha-1C (Homo sapiens, UniProt Q13936)", "sequence (Q13936 whole entry)": "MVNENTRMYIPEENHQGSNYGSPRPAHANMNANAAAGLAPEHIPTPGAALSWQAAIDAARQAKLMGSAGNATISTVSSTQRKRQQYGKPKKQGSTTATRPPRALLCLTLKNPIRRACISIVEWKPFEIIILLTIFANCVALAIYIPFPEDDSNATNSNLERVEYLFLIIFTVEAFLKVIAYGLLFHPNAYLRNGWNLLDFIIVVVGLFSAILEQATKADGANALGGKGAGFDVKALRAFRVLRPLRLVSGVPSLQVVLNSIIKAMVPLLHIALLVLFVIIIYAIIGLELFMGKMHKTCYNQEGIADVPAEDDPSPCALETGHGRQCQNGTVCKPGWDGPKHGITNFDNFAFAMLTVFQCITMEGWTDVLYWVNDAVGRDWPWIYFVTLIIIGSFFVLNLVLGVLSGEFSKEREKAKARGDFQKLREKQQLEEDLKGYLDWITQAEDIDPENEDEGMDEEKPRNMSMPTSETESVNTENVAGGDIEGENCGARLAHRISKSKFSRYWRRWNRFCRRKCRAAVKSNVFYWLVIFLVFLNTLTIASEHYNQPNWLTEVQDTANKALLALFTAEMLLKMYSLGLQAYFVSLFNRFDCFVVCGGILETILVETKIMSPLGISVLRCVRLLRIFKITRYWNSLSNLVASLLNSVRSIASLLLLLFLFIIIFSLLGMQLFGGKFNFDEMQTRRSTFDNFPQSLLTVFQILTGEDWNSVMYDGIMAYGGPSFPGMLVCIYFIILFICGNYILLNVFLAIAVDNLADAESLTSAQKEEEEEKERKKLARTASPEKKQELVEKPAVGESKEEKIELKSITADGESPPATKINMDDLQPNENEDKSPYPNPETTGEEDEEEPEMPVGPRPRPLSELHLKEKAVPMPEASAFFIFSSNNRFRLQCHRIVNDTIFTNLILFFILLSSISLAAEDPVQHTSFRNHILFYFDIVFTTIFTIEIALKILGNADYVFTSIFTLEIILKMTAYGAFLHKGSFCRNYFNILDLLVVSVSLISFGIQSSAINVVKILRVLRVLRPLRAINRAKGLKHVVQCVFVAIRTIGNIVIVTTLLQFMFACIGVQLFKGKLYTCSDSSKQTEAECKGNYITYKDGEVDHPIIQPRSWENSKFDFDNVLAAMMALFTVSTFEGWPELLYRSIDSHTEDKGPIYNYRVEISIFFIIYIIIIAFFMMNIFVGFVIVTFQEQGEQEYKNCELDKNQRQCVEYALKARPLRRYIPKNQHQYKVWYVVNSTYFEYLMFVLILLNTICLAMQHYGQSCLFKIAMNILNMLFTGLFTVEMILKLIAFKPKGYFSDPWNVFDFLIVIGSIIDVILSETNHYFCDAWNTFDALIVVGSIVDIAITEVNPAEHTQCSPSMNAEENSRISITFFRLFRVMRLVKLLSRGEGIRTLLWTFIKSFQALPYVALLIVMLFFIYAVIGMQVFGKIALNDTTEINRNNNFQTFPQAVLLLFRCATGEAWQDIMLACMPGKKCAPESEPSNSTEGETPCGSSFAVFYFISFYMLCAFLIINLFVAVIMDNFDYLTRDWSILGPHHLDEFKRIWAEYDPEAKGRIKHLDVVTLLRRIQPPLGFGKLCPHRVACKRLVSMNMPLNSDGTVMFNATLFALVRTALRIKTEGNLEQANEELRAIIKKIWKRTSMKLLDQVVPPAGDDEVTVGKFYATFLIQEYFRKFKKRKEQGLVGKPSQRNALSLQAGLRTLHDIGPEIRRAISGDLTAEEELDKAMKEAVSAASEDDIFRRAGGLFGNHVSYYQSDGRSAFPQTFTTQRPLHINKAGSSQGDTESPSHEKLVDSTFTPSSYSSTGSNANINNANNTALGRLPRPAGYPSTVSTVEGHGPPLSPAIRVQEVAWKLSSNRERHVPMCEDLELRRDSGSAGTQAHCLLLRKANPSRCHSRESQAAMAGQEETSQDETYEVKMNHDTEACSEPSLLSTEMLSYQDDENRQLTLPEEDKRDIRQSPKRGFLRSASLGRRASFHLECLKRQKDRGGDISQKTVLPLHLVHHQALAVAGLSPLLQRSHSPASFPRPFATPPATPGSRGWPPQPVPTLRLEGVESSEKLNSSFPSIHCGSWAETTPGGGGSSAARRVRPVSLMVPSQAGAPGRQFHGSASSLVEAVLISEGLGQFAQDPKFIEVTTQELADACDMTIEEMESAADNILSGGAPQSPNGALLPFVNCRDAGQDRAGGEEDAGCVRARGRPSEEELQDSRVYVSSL", "assay": "Inhibition of Cav1.2 (unknown origin)"}, "[23]": {"biological_target": "Sodium channel protein type 5 subunit alpha (Homo sapiens, UniProt Q14524)", "assay": "Inhibition of Nav1.5 (unknown origin)"}, "Cytochrome P450 3A4": {"biological_target": "Cytochrome P450 3A4 (Homo sapiens, UniProt P08684)", "assay": "Reversible inhibition of human CYP3A4", "assay_type": "ADME"}, "Cytochrome P450 2C9": {"biological_target": "Cytochrome P450 2C9 (Homo sapiens, UniProt P11712)", "sequence (P11712 whole entry)": "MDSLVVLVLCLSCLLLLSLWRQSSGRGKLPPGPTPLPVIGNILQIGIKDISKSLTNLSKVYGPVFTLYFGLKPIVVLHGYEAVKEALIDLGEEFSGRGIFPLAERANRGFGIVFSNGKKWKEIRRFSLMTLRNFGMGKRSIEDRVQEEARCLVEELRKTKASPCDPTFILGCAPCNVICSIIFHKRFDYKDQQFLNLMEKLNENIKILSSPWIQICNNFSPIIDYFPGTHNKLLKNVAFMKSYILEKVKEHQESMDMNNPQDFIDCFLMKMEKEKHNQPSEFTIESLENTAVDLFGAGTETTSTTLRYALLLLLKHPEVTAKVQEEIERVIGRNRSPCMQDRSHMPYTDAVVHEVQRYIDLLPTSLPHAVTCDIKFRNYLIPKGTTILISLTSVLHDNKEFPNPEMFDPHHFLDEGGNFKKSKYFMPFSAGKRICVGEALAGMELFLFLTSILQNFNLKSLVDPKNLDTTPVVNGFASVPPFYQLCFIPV", "assay": "Reversible inhibition of human CYP2C9", "assay_type": "ADME"}, "Cytochrome P450 2D6": {"biological_target": "Cytochrome P450 2D6 (Homo sapiens, UniProt P10635)", "sequence (P10635 whole entry)": "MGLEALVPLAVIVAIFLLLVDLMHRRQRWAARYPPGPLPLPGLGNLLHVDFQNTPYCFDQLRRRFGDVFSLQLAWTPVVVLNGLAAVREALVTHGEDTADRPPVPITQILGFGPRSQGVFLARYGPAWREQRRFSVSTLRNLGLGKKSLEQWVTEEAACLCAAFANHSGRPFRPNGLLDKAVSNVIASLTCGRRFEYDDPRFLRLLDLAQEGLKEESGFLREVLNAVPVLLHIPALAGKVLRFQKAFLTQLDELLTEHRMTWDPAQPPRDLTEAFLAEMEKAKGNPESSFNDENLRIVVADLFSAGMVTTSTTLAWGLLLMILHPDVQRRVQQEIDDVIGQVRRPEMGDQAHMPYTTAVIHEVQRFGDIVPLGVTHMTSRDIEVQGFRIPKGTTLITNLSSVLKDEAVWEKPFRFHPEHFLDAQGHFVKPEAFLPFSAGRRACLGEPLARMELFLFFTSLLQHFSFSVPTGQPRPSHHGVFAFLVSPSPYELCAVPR", "assay": "Reversible inhibition of human CYP2D6", "assay_type": "ADME"}, "Acetylcholinesterase": {"biological_target": "Acetylcholinesterase (Homo sapiens, UniProt P22303)", "assay": "Inhibition of ACES (unknown origin)"}, "[24]": {"biological_target": "Sodium-dependent serotonin transporter (Homo sapiens, UniProt P31645)", "sequence (P31645 whole entry)": "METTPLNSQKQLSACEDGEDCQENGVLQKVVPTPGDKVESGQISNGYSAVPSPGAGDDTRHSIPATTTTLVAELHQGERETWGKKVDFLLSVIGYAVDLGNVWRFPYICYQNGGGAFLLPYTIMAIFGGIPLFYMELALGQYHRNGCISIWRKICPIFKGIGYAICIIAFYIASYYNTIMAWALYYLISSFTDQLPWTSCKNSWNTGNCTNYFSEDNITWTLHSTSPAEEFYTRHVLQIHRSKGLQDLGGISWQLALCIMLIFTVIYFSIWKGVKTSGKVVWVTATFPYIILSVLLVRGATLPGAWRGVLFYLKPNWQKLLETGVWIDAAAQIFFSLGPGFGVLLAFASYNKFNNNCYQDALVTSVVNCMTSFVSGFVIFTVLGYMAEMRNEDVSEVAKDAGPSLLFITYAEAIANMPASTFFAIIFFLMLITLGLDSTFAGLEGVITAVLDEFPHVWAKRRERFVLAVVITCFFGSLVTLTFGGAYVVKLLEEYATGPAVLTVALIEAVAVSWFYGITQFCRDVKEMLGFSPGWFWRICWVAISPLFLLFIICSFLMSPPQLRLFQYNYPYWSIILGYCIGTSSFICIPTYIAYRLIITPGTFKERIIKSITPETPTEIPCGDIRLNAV", "assay": "Inhibition of human SERT"}, "[25]": {"assay": "Half life in rat at 1 mg/kg, iv or 2 mg/kg, po", "assay_type": "ADME, organism-based", "details": "in vivo", "outline": "as §2"}, "[26]": {"assay": "Drug excretion in bile duct cannulated rat urine", "assay_type": "ADME", "details": "in vivo"}, "[27]": {"assay": "Drug metabolism in bile duct cannulated rat assessed as lactone hydrolysis", "assay_type": "ADME"}}, "note": "Activity calls are given as the source filed them. The calls are words filed in the database; no cut-off is given here.", "data": [{"smiles": "Cc1c([C@@H](O)CN2CCN(C[C@H](O)c3ccc4c(c3C)COC4=O)CC2)ccc2c1COC2=O", "note": "[MK-7145]", "values": [{"measurement": "IC50", "setting": "[1]", "value": 23, "unit": "µM"}, {"measurement": "fold change (FC)", "setting": "Rattus norvegicus [2]", "value": 8.5}, {"measurement": "fold change (FC)", "setting": "Rattus norvegicus [3]", "value": 8.6}, {"measurement": "fold change (FC)", "setting": "Rattus norvegicus [4]", "value": 8.6}, {"measurement": "fold change (FC)", "setting": "Rattus norvegicus [5]", "value": 1.7}, {"measurement": "fold change (FC)", "setting": "Rattus norvegicus [6]", "value": 2.1}, {"measurement": "fold change (FC)", "setting": "Rattus norvegicus [7]", "value": 1.8}, {"measurement": "Vd", "setting": "[8]", "value": 3.8, "unit": "L/kg"}, {"measurement": "clearance", "setting": "[9]", "value": 56, "unit": "mL/min/kg"}, {"measurement": "Vd", "setting": "[10]", "value": 7.5, "unit": "L/kg"}, {"measurement": "AUC/dose", "setting": "[11]", "value": 0.3, "unit": "µM·kg·h/mg"}, {"measurement": "half-life", "setting": "[12]", "value": 4, "unit": "h"}, {"measurement": "bioavailability", "setting": "[13]", "value": 25, "unit": "%"}, {"measurement": "metabolised at 2 h, 1 µM", "setting": "[14]", "value": "15 to 37", "unit": "%"}, {"measurement": "metabolised at 2 h, 1 µM", "setting": "[15]", "value": "< 1", "unit": "%"}, {"measurement": "metabolised at 2 h, 1 µM", "setting": "[16]", "value": "< 1", "unit": "%"}, {"measurement": "metabolised at 2 h, 1 µM", "setting": "[17]", "value": "< 1", "unit": "%"}, {"measurement": "metabolised at 2 h, 1 µM", "setting": "[18]", "value": "< 1", "unit": "%"}, {"measurement": "half-life", "setting": "[19]", "value": 5, "unit": "h"}, {"measurement": "inhibition (INH)", "setting": "[20]", "value": "Not Active"}, {"measurement": "inhibition", "setting": "[21]", "value": "inactive"}, {"measurement": "IC50", "setting": "[22]", "value": "> 30", "unit": "µM"}, {"measurement": "IC50", "setting": "[23]", "value": "> 30", "unit": "µM"}, {"measurement": "IC50", "setting": "Cytochrome P450 3A4", "value": "> 50", "unit": "µM"}, {"measurement": "IC50", "setting": "Cytochrome P450 2C9", "value": "> 50", "unit": "µM"}, {"measurement": "IC50", "setting": "Cytochrome P450 2D6", "value": "> 50", "unit": "µM"}, {"measurement": "IC50", "setting": "Acetylcholinesterase", "value": 9.94, "unit": "µM"}, {"measurement": "IC50", "setting": "[24]", "value": 0.12, "unit": "µM"}, {"measurement": "half-life", "setting": "[25]", "value": 1.1, "unit": "h"}, {"measurement": "Drug excretion", "setting": "[26]", "value": "Metabolite_Detected"}, {"measurement": "Drug metabolism", "setting": "[27]", "value": "Metabolite_Detected"}]}]}
